# Measurements reported in ChEMBL document CHEMBL1150875, “Petrosaspongiolides M-R: new potent and selective phospholipase A2 inhibitors from the New Caledonian marine sponge Petrosaspongia nigra” (J Nat Prod, 1998).
# Key:
# [1] = target: T1, Phospholipase A2 (Apis mellifera) (UniProt P00630); assay: Inhibition of bee venom secretory PLA2 at 10 uM; design: scale not given: the % may be the effect or the level left
# T1 sequence (whole entry): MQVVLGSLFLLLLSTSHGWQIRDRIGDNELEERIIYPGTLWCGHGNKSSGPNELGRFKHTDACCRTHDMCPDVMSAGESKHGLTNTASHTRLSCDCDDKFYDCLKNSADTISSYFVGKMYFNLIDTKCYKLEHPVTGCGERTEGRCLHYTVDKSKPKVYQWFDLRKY
# Summary of the method: (§1)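 Secreted PLA2 from Naja naja venom or bee venom exposed to 10 µM compound. Result reported as percent inhibition, mean ± S.E.M. of n = 6.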
# Sus scrofa = organism: Sus scrofa; assay: Inhibition of pig pancreatic secretory PLA2 at 10 uM; design: scale not given: the % may be the effect or the level left
# Summary of the method: (§2)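 Percent inhibition of the enzyme's activity with test compound at 10 µM. Reported as mean ± S.E.M., n = 6, with significance marked at p < 0.05 and p < 0.01.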
# [2] = target: Acidic phospholipase A2 2 (Naja naja) (UniProt P15445); assay: Inhibition of Naja Naja venom secretory PLA2 at 10 uM; design: scale not given: the % may be the effect or the level left; summary of the method: as §1
# [3] = target: Phospholipase A2 (Homo sapiens) (UniProt P04054); assay: Inhibition of human synovial secretory PLA2 at 10 uM; design: scale not given: the % may be the effect or the level left; summary of the method: as §2
# Phospholipase A2 = target: T2, Phospholipase A2 (Apis mellifera, UniProt P00630); assay: Inhibition of bee venom secretory PLA2
# T2 sequence (P00630 whole entry): T1 sequence (whole entry)
# Chain of Phospholipase A2 (Homo sapiens) (P04054 23-148 limits assumed): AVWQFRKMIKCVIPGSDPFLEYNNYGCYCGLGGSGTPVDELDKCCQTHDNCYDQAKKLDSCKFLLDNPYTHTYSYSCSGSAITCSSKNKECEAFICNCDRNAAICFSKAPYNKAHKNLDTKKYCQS
# Chain of Acidic phospholipase A2 2 (Naja naja) (P15445 whole entry): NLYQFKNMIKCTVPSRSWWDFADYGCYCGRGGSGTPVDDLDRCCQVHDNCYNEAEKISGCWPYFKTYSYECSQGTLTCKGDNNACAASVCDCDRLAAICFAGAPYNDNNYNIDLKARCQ
SMILES,Activity [1] [%],Activity (Sus scrofa) [%],Activity [2] [%],Activity [3] [%],IC50 (Phospholipase A2) [µM]
CC(=O)OC[C@@]1(C)CCC[C@]2(C)[C@H]3CC[C@@H]4[C@H](O)O[C@@H](C5=CC(=O)OC5O)C[C@H]4[C@]3(C)CC[C@@H]12 (stereo partly specified),12.5,0,4.2,30.1,
CC(=O)O[C@@H]1O[C@@H](C2=CC(=O)OC2O)C[C@@H]2[C@@H]1CC[C@H]1[C@@]2(C)CC[C@H]2C(C)(C)CCC[C@]12C (stereo partly specified) [PETROSASPONGIOLIDE M],71,12.3,11.5,68.6,0.6
CC1=C(CC/C(C)=C/CCC2=CC[C@H](C3=CC(=O)O[C@H]3O)O[C@H]2O)C(C)(C)CCC1 [MANOALIDE],,,,,7.5
CC(=O)O[C@H]1O[C@@H](C2=CC(=O)OC2O)C[C@@H]2[C@@H]1CCC1[C@@]3(C)CCCC(C)(C)C3CC[C@]12C (stereo partly specified),34.8,0,5.6,59,
CC1(C)CCC[C@]2(C)[C@H]3CC[C@H](C(=O)O)[C@@H](/C=C/C4=CC(=O)OC4O)[C@]3(C)CC[C@@H]12 (stereo partly specified),18.8,0.8,1,7.1,
CC(=O)OC1OC(=O)C=C1[C@H]1C[C@@H]2[C@H](CCC3[C@@]4(C)CCCC(C)(C)C4CC[C@]32C)[C@@H](OC(C)=O)O1 (stereo partly specified),10.6,0,6.9,32.1,
CC(=O)OC[C@@]1(C)CCC[C@]2(C)[C@H]3CC[C@@H]4[C@H](OC(C)=O)O[C@@H](C5=CC(=O)OC5O)C[C@H]4[C@]3(C)CC[C@@H]12 (stereo partly specified),43.9,11.6,6.8,44,
